Compound activity: PubChem, several laboratories
NSD2 inh: blocks human histone methyltransferase NSD2; O96028; NSD2 peptide methylation, AlphaScreen, 120 min; AID 743445; 0.54% of 310,000 active; inhibition, % at 12.5 µM; in the data active = inhibition above about 50%
MBD2 inh: MBD2-methylated oligo binding inhibition. inhibition, % at 4.4 µM. AID 686964. Q9UBB5. TR-FRET, MBD2 binding to methylated oligonucleotide. 0.31% of 370,000 active; in the data active = inhibition above about 13%
Casp6 inh: blocks human caspase-6 cleavage activity | P55212 | purified caspase-6, Z-VEID-R110 cleavage fluorescence | inhibition, % at 12.5 µM | 0.53% of 350,000 active | AID 686996;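 active = mean inhibition across replicates at least about 35%, with every replicate also reaching that limit, limit read from the data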;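 also: 0% = median of neutral control wells and 100% = no fluorescence left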
Target sequence (P55212 24-179 limits assumed): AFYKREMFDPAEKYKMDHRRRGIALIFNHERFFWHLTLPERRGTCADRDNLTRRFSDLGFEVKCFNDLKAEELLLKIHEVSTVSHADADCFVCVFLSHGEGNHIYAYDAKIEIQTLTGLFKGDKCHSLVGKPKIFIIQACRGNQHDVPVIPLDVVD
Target sequence (P55212 194-293 limits assumed): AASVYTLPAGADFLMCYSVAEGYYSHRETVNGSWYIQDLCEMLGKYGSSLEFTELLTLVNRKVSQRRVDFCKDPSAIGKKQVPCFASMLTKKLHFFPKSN
TDP2 absorb: blocks human TDP2 phosphodiesterase activity | O95551 | recombinant TDP2, T5PNP hydrolysis, p-nitrophenol absorbance 415 nm | inhibition, % at 12.8 µM | 0.34% of 370,000 active;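 active = inhibition above the mean of all tested compounds plus 3 SD, set per campaign, cut at about 25% in these data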;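 also: 0% = DMSO with enzyme and 100% = buffer with substrate but no TDP2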
Target sequence (O95551 whole entry, looked up): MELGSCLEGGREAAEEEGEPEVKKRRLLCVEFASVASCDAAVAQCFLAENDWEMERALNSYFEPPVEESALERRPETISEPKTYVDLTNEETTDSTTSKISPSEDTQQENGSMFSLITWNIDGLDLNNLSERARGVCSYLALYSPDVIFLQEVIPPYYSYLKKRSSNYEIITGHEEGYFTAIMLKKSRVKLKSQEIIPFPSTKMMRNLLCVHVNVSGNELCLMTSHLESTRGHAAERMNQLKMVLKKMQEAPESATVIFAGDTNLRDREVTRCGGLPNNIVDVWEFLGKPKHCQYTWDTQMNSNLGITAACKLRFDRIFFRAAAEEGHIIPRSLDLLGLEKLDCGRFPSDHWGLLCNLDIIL
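System – recombinant human TDP2 · Quantity – TDP2 enzyme at 120 nM final · Doses – single concentration, 12.8 µM nominal, with 1% DMSO · Incubation – 2 h at 37 °C · Measured by – epi absorbance of p-nitrophenol freed from T5PNP by hydrolysis · Read-out – % inhibition relative to enzyme-containing and enzyme-free wells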
LEDGF integ inh: blocks HIV-1 LEDGF/p75-dependent DNA integration; TR-FRET IN-LEDGF/p75 DNA integration, Eu/Cy5; inhibition, % at 3.7 µM; 0.64% of 370,000 active;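 active = inhibition above the screen-wide mean plus 3 SD, cut at about 13% in these data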;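 also: signal is the Cy5 over europium emission ratio at 671 and 618 nm; 0% = plate median of compound wells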
UHRF1 binding: UHRF1 methyl-DNA binding inhibition; UHRF1 binding to methylated oligo, TR-FRET; AID 687016; 0.75% of 370,000 active; inhibition, % at 4.4 µM; in the data active = inhibition above about 21%;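 also: UHRF1 SRA domain binding a hemimethylated CpG hairpin DNA probe; 0% = median of test compound wells and 100% = reference inhibitor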
TDP2 inh conf: confirmation of human TDP2 inhibitors | shares compounds with TDP2 absorb | recombinant human TDP2, absorbance read-out | inhibition, % at 12.8 µM | 22% of 1,100 active; in the data active = inhibition above about 25%;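 also: 0% = vehicle with enzyme and 100% = no enzyme buffer only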
IN multimer up: counter-screen for LEDGF/p75 integration inhibitors: HIV-1 integrase multimerization activators; shares compounds with LEDGF integ inh; 17% of 2,000 active; activation, % at 7.7 µM; AID 1053131; TR-FRET HIV-1 integrase multimerization, biochemical; in the data active = activation above about 8.9%
TRFRET interf: TR-FRET optical interference, LEDGF/p75 integration counter-screen; shares compounds with LEDGF integ inh; TR-FRET optical interference counterscreen, HIV-1 IN multimerization; inhibition, % at 7.7 µM; 2,000 tested, under 10 active; AID 1053135;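 active = inhibition above the mean over all tested compounds plus 3 SD, which no compound reached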;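 also: 0% = integrase with antibodies and DMSO and 100% = antibodies without integrase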
LEDGF integ conf: confirmation of HIV-1 LEDGF/p75-dependent integration inhibitors. shares compounds with LEDGF integ inh. TR-FRET LEDGF/p75-dependent HIV-1 integration, biochemical. inhibition, % at 3.7 µM. 36% of 2,000 active. AID 1053136; in the data active = inhibition above about 14%
Alpha artifact: counter-screen for NSD2 inhibitors: AlphaScreen artifacts; AC35, µM (doses to about 10 µM), without a hit: top-dose activity change, negative = signal loss; AID 1053174; 9.4% of 1,500 active; shares compounds with NSD2 inh; AlphaScreen artifact counterscreen, preloaded methylated H4 peptide; call rule not given here
The depositor's hits bear a star; x = no result shown. Most compounds without a hit are left out; they make up all but 1.8% or so of the library.

SMILES | NSD2 inh | MBD2 inh | Casp6 inh | TDP2 absorb | LEDGF integ inh | UHRF1 binding | IN multimer up | TRFRET interf | LEDGF integ conf | others
CCN(CC)c1ccc(N=Cc2c(O)n(-c3ccccc3C)c(=O)[nH]c2=O)cc1 | 1 | -6 | x | 7 | 28* | 4 | 1 | -3 | 5
CN(C)c1ccc(/C=C2\C(=O)NC(=O)N(CCc3ccc(F)cc3)C2=O)cc1 | 3 | 0 | 4 | 1 | -1 | -2 | x | x | x
C/C=C/c1ccc([C@H]2[C@H]3CN(C(=O)Cc4ccncc4)CCCCN3[C@H]2CO)cc1 | x | x | -2 | x | x | x | x | x | x
O=C(Cc1cccnc1)N1CCCCN2[C@H](CO)[C@@H](c3ccc(C#CC4CC4)cc3)[C@@H]2C1 | x | x | 1 | x | x | x | x | x | x
CCN(CC)c1ccc(N=Cc2c(O)[nH]c(=O)[nH]c2=O)cc1 | 2 | -5 | 2 | 8 | 26* | 11 | 12* | -44 | 3
OC[C@H]1[C@@H]2c3ccccc3NC[C@@H]2N1Cc1cccnc1 | x | x | -6 | x | x | x | x | x | x
CCOc1ccccc1-n1c(O)c(C=Nc2ccc(N(CC)CC)cc2)c(=O)[nH]c1=O | -3 | -6 | x | 5 | 14* | -1 | 2 | -11 | -6
O=C(O)[C@H]1[C@H](CO)[C@H]2Cn3c(ccc(-c4cccnc4)c3=O)[C@@H]1N2C(=O)Nc1cc(F)ccc1F | x | x | -1 | x | x | x | x | x | x
O=c1nc(/C=C/c2ccc(Cl)cc2Cl)cc(C(F)(F)F)[nH]1 | 7 | -4 | 7 | 29* | 2 | 0 | x | x | x | TDP2 inh conf=18
Cc1ccc(S(=O)(=O)Nc2cc(C(=O)N3CCC4(CC3)OCCO4)ccc2N2CCCCC2)cc1 | -1 | -2 | x | 1 | 16* | -1 | -1 | 2 | -1
Cc1cc(/C=C2/C(=O)NC(=O)N(Cc3ccco3)C2=O)c(C)n1-c1ccccc1 | 10 | 7 | x | -10 | 53* | 45* | 1 | -4 | 11
O=c1[nH]c(=O)n(-c2cccc(F)c2)c(O)c1/C=C1\C=Nc2ccccc21 | 10 | 12 | x | 32* | 5 | 22* | x | x | x | TDP2 inh conf=14
NCCc1cc(O)c(O)cc1O | x | 25* | x | 8 | 56* | 58* | 64* | -324 | 75*
CN1C(=O)NC(=O)[C@]2(Cc3ccccc3N3CCN(c4ccccc4)CC32)C1=O (stereo partly drawn) | 5 | 0 | x | 11 | 40* | 0 | 0 | -1 | 4
CC(=O)c1ccc2c(c1)C1C(Cl)C(Sc3ccccc3[N+](=O)[O-])CC1C(C(=O)O)N2 (stereo not drawn) | 5 | 4 | x | 6 | 14* | 9 | 6 | -28 | 20*
CCCCn1c(NC(=O)c2ccco2)c(C(=O)OCC)c2nc3ccccc3nc21 | 175* | 10 | x | 79* | 30* | 17 | -2 | 6 | 62* | TDP2 inh conf=76*;Alpha artifact=2%
O=c1[nH]c(=S)[nH]c(O)c1/C=C1/C=c2ccccc2=N1 | 1 | -6 | 7 | 4 | -1 | -3 | x | x | x
O=c1[nH]c(=O)n(Cc2ccco2)c(O)c1/C=N/N1CCCCC1 | 4 | -4 | 16 | 1 | 23* | 6 | -2 | 7 | 9
Cc1cccc(OCCn2cccc2/C=C2/C(=O)NC(=O)N(Cc3ccco3)C2=O)c1 | 13 | 4 | 44* | 8 | 50* | 49* | 4 | -15 | 24*
O=[N+]([O-])c1cc(S(=O)(=O)c2ccc(O)c([N+](=O)[O-])c2)ccc1O | 29 | 3 | x | -17 | 17* | 42* | 28* | -141 | 27*
COC(=O)C[C@H]1CC[C@@H]2NC[C@@H](O)COC[C@H]2O1 | x | x | -3 | x | x | x | x | x | x
Cc1cc(/C=C2\C(=O)NC(=O)N(Cc3ccccc3)C2=O)c(C)n1C1CC1 | 2 | 0 | 2 | 1 | 1 | -6 | x | x | x
Cc1cccc2c1=NC(=O)/C(=C/c1c(O)[nH]c(=O)[nH]c1=O)C=2 | 3 | -6 | x | 32* | 1 | -10 | x | x | x | TDP2 inh conf=38*
Clc1ccc(OCC#CCN2CCOCC2)cc1 | 1 | 1 | -2 | 4 | 24* | -2 | 0 | 0 | 3
Clc1cccc(CNCCc2ccc3c(c2)OCO3)c1 | 46 | 2 | x | 11 | 15* | 0 | 0 | 0 | -2
SMILES | NSD2 inh | MBD2 inh | Casp6 inh | TDP2 absorb | LEDGF integ inh | UHRF1 binding | IN multimer up | TRFRET interf | LEDGF integ conf | others
O=C(NC[C@H]1CC[C@H]2[C@H](CN2Cc2cccnc2)O1)C1CC1 | x | x | 1 | x | x | x | x | x | x
CCCCn1nnnc1C(CCc1ccccc1)N1CCC(n2c(=O)[nH]c3ccccc32)CC1 (stereo not drawn) | x | 8 | 4 | 4 | 20* | 1 | 0 | 0 | -3
COC(=O)[C@H]1[C@H](CO)[C@H]2Cn3c(ccc(-c4ccc(F)cc4)c3=O)[C@@H]1N2Cc1cccnc1 | x | x | -1 | x | x | x | x | x | x
CCOC(=O)c1c(NC(=O)c2c(N)n(CCCOC)c3nc4ccccc4nc23)sc2c1CCCC2 | 0 | -2 | x | 4 | 3 | -3 | x | x | x
COc1cc(CN2CC=C(c3ccc(F)cc3)CC2)cc(OC)c1 | x | 5 | -1 | 10 | 1 | -2 | x | x | x
CN1C[C@H](CO)C=C2c3cccc4[nH]cc(c34)C[C@H]21 | x | -5 | 6 | 13 | 16* | -5 | 1 | -4 | 3
COc1ccc(CN2Cc3cc(-c4ccccc4)ccc3-n3nncc3C2)cc1 | x | 5 | 0 | 1 | 12 | 1 | x | x | x
CC(C)(C)n1nnnc1C(c1cc2ccccc2o1)N1CCC2(CC1)C(=O)NCN2c1ccccc1 (stereo not drawn) | x | -1 | -2 | -3 | 3 | -1 | x | x | x
CC1CCN(CC#CCOc2ccc(Cl)cc2)CC1 | 3 | 3 | -1 | 13 | -3 | 1 | x | x | x
COC(=O)[C@@H]1[C@@H](CO)[C@@H]2Cn3c(ccc(-c4ccncc4)c3=O)[C@H]1N2S(=O)(=O)c1ccccc1F | x | x | -1 | x | x | x | x | x | x
CN1C(=O)/C(=C/c2cccn2-c2ccc3ccccc3c2)C(=O)NC1=S | 6 | -2 | x | 7 | 18* | 0 | 6 | -29 | 30*
